Data as given in ChEMBL document CHEMBL1134091, “Aromatic inhibitors of dehydroquinate synthase: synthesis, evaluation and implications for gallic acid biosynthesis” (Bioorg Med Chem Lett, 2001).

T1: 3-dehydroquinate synthase (Escherichia coli K-12, UniProt P07639)
T1 sequence (P07639 whole entry): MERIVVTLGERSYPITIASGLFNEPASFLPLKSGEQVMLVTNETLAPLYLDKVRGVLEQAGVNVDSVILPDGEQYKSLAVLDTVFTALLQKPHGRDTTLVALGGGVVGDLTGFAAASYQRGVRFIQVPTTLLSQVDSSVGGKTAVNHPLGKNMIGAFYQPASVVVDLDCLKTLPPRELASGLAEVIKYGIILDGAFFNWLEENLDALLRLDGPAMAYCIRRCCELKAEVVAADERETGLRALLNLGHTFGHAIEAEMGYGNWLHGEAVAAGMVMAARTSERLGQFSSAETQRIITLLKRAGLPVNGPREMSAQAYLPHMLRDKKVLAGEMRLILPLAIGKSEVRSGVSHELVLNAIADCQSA


How the values were obtained:
[1] = molecular target: T1, 3-dehydroquinate synthase; experiment: Inhibition constant for binding to Co2+ form of 3-dehydroquinate synthase (DHQ) purified from Escherichia coli
Method in brief: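 E. coli DHQ synthase, Co2+ form, purified with […] in all buffers from lysis onward. Assayed at rt in 50 mM MOPS pH 7.5 with […], 10 mM NAD+, 1 unit dehydroquinase, varied DAHP and inhibitor; 0.024 units enzyme added last. A234 increase followed. Ki from Dixon plots, or as half the I50 x-intercept at DAHP = Km ([…]).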

[2] = molecular target: T1, 3-dehydroquinate synthase; experiment: Inhibition constant for binding to Zn2+ form of 3-dehydroquinate synthase (DHQ) purified from Escherichia coli
Method in brief: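 E. coli DHQ synthase, Zn2+ form, purified with 75 mM ZnSO4 replacing CoCl2 in all buffers. Assayed at rt in 50 mM MOPS pH 7.5 with […] mM NAD+, 1 unit dehydroquinase, varied DAHP and inhibitor; 0.024 units enzyme added last. A234 increase followed. Ki from Dixon plots, or as half the I50 x-intercept at DAHP = Km ([…]).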

[3] = substrate: Oc1ccccc1O; experiment: Kinetics expressed as Michaelis-Menten constant against Zn2+ form of 3-dehydroquinate synthase purified from Escherichia coli
Method in brief: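 Zn2+-form enzyme from E. coli, purified with ZnSO4 replacing CoCl2 in every buffer from cell lysis onward. Coupled assay in 50 mM MOPS pH 7.5 with ZnSO4, NAD+, dehydroquinase (1 unit) and varying DAHP substrate. Equilibrated at rt, then started with 0.024 units synthase. Absorbance increase at 234 nm monitored. Initial rates from linear least-squares fits.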

[4] = substrate: Oc1ccccc1O; experiment: Kinetics expressed as Michaelis-Menten constant against Co2+ form of 3-dehydroquinate synthase purified from Escherichia coli
Method in brief: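 Co2+-form enzyme from E. coli, with CoCl2 in all buffers from lysis through purification. Coupled assay in 50 mM MOPS pH 7.5 with CoCl2, NAD+, dehydroquinase (1 unit) and varying DAHP substrate. Equilibrated at rt, then started with 0.024 units synthase. Absorbance rise at 234 nm followed over time. Initial rates taken from linear least-squares fits of progress curves.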

Molecule | Ki [1] [µM] | Ki [2] [µM] | Km [3] [µM] | Km [4] [µM]
O=C(O)c1ccc(O)c(O)c1 [PROTOCATECHUIC ACID] | 44 | 65 |  | 
O=C(O)c1cc(O)c(O)c(CCP(=O)(O)O)c1 | 5 | 1.7 |  | 
O=P(O)(O)CCc1cccc(O)c1O | 200 | 90 |  | 
O=C(O)c1cc(O)c(O)c(CP(=O)(O)O)c1 | 21 | 0.35 |  | 
Oc1ccccc1O [CATECHOL] | 880 | 630 |  | 
3-dehydroquinate synthase (Escherichia coli K-12), P07639 (protein) MERIVVTLGERSYPITIASGLFNEPASFLPLKSGEQVMLVTNETLAPLYLDKVRGVLEQAGVNVDSVILPDGEQYKSLAVLDTVFTALLQKPHGRDTTLVALGGGVVGDLTGFAAASYQRGVRFIQVPTTLLSQVDSSVGGKTAVNHPLGKNMIGAFYQPASVVVDLDCLKTLPPRELASGLAEVIKYGIILDGAFFNWLEENLDALLRLDGPAMAYCIRRCCELKAEVVAADERETGLRALLNLGHTFGHAIEAEMGYGNWLHGEAVAAGMVMAARTSERLGQFSSAETQRIITLLKRAGLPVNGPREMSAQAYLPHMLRDKKVLAGEMRLILPLAIGKSEVRSGVSHELVLNAIADCQSA |  |  | 16 | 18
